Measurements taken from ChEMBL document CHEMBL1140964, “1,8-Naphthyridines VII. New substituted 5-amino[1,2,4]triazolo[4,3-a][1,8]naphthyridine-6-carboxamides and their isosteric analogues, exhibiting notable anti-inflammatory and/or analgesic activities, but no acute gastrolesivity” (Eur J Med Chem, 2008).

How the values were obtained:
[1] = species: Mus musculus; experiment: animal or person; details: Swiss, po, read-out: INH
[2] = system: Rattus norvegicus; experiment: Antiinflammatory activity against carrageenan-induced paw edema in Wistar rat at 10 mg/kg, po dose administered 1 hr before carrageenan challenge assessed after 3 hrs; type: functional
[3] = system: Rattus norvegicus; experiment: Antiinflammatory activity against carrageenan-induced paw edema in Wistar rat at 100 mg/kg, po dose administered 1 hr before carrageenan challenge assessed after 3 hrs; type: functional
In short: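 Wistar rats (250–300 g, either sex), fasted overnight, dosed by oral gavage with the compound suspended in 0.5% methylcellulose. Controls received vehicle alone, with 8–10 animals per group. Dosing started at 100 mg/kg and was halved stepwise. Carrageenan (1%, 0.1 mL) was injected subplantar 1 h post-dose. Paw volume was measured by plethysmometer immediately and at 3 h, and % inhibition of swelling was calculated versus controls (Student's t-test).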

[4] = system: Mus musculus; experiment: Antinociceptive activity in Swiss mouse assessed as inhibition of acetic acid-induced writhing response at 100 mg/kg, po dose administered 1 hr before acetic acid challenge measured for 30 mins; type: functional
In short: (§1)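 Swiss mice (25–35 g, either sex), fasted overnight, received compound orally in 0.5% methylcellulose or vehicle, with 8–10 per group. Testing started at 100 mg/kg with successive twofold dose reductions. Writhes were counted for 30 min after acetic acid injection. Percent inhibition of the writhing response was calculated versus vehicle controls (Student's t-test).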

[5] = system: Mus musculus; experiment: Sedative activity in Swiss mouse assessed as inhibition on spontaneous locomotor activity at 6.25 mg/kg, po measured for every 5 mins during 60 to 90 mins; type: ADME, organism-based; design: dose 6.25 mg/kg, route oral
In short: (§2)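 Fasted Swiss mice (25–35 g, either sex) were given compound orally in 0.5% methylcellulose or vehicle. Each mouse was placed alone in a photobeam-type activity cage, with counts recorded every 5 min for 90 min. Pulses from the final 30 min were scored, with testing run 9:00–13:00. Percent inhibition was calculated versus controls (Student's t-test).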

[6] = system: Mus musculus; experiment: Antinociceptive activity in Swiss mouse assessed as inhibition of acetic acid-induced writhing response at 1.6 mg/kg, po dose administered 1 hr before acetic acid challenge measured for 30 mins; type: functional
[7] = system: Mus musculus; experiment: Antinociceptive activity in Swiss mouse assessed as inhibition of acetic acid-induced writhing response at 12.5 mg/kg, po dose administered 1 hr before acetic acid challenge measured for 30 mins; type: functional
In short: as §1

[8] = system: Mus musculus; experiment: Antinociceptive activity in Swiss mouse assessed as inhibition of acetic acid-induced writhing response at 3.12 mg/kg, po dose administered 1 hr before acetic acid challenge measured for 30 mins; type: functional
[9] = system: Mus musculus; experiment: Antinociceptive activity in Swiss mouse assessed as inhibition of acetic acid-induced writhing response at 25 mg/kg, po dose administered 1 hr before acetic acid challenge measured for 30 mins; type: functional
In short: as §1

[10] = system: Mus musculus; experiment: Sedative activity in Swiss mouse assessed as inhibition on spontaneous locomotor activity at 25 mg/kg, po measured for every 5 mins during 60 to 90 mins; type: functional, organism-based; design: dose 25 mg/kg, route oral
In short: as §2

[11] = system: Rattus norvegicus; experiment: Acute gastrolesivity in Wistar rat assessed as appearance of gastric lesions at 200 mg/kg, po after 5 hrs; type: toxicity, organism-based, Stomach; design: dose 200 mg/kg, route oral; details: in vivo
In short: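 Wistar rats (250–300 g, either sex), fasted overnight, given the compound orally at 200 mg kg-1 as a suspension in 0.5% methylcellulose by gavage (1 mL/100 g); 8 rats per compound. Stomachs were fixed in 2% formalin, opened along the greater curvature, and examined under a stereomicroscope by a blinded observer. The result is the number of rats with gastric damage over the number treated.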

[12] = system: Mus musculus; experiment: Sedative activity in Swiss mouse assessed as inhibition on spontaneous locomotor activity at 12.5 mg/kg, po dose measured for every 5 mins during 60 to 90 mins; type: ADME, organism-based; design: dose 12.5 mg/kg, route oral
In short: as §2

[13] = system: Mus musculus; experiment: Sedative activity in Swiss mouse assessed as inhibition of spontaneous locomotor activity at 100 mg/kg, po dose measured for every 5 mins during 60 to 90 mins; type: organism-based; design: dose 100 mg/kg, route oral
In short: as §2

[14] = system: Mus musculus; experiment: Antinociceptive activity in Swiss mouse assessed as inhibition of acetic acid-induced writhing response at 50 mg/kg, po dose administered 1 hr before acetic acid challenge measured for 30 mins; type: functional
In short: as §1

[15] = system: Mus musculus; experiment: Antinociceptive activity in Swiss mouse assessed as inhibition of acetic acid-induced writhing response at 0.8 mg/kg, po dose administered 1 hr before acetic acid challenge measured for 30 mins; type: functional
[16] = system: Mus musculus; experiment: Antinociceptive activity in Swiss mouse assessed as inhibition of acetic acid-induced writhing response at 6.25 mg/kg, po dose administered 1 hr before acetic acid challenge measured for 30 mins; type: functional
In short: as §1

[17] = system: Mus musculus; experiment: Antinociceptive activity in Swiss mouse assessed as inhibition of acetic acid-induced writhing response at 200 mg/kg, po dose administered 1 hr before acetic acid challenge measured for 30 mins; type: functional
[18] = system: Rattus norvegicus; experiment: Antiinflammatory activity against carrageenan-induced paw edema in Wistar rat at 200 mg/kg, po dose administered 1 hr before carrageenan challenge assessed after 3 hrs; type: functional

SMILES	inhibition in vivo at 10 mg/kg [1]	inhibition in vivo at 10 mg/kg [2]	inhibition in vivo at 100 mg/kg [3]	inhibition in vivo at 100 mg/kg [4]	inhibition at 6.25 mg/kg [5]	inhibition in vivo at 1.6 mg/kg [6]	inhibition in vivo at 12.5 mg/kg [7]	inhibition in vivo at 3.12 mg/kg [8]	inhibition in vivo at 25 mg/kg [9]	inhibition at 25 mg/kg [10]	Activity [11]	inhibition at 12.5 mg/kg [12]	inhibition at 100 mg/kg [13]	inhibition in vivo at 50 mg/kg [14]	inhibition in vivo at 0.8 mg/kg [15]	inhibition in vivo at 6.25 mg/kg [16]	inhibition in vivo at 200 mg/kg [17]	inhibition in vivo at 200 mg/kg [18]
COc1ccc2c(c1)c(CC(=O)O)c(C)n2C(=O)c1ccc(Cl)cc1 [INDOMETHACIN]	84%	51%	–	–	–	–	–	–	–	–	–	–	–	–	–	–	–	–
CCN(CC)C(=O)c1c(N2CCN(C)CC2)c2cccnc2n2c(C(C)C)nnc12	–	–	23%	88%	19%	39%	92%	85%	90%	99%	Non-toxic	74%	94%	85%	3%	83%	86%	34%
